# Results from ChEMBL document CHEMBL2029237, “Melanin-concentrating hormone receptor 1 antagonists. Synthesis and structure-activity relationships of novel 3-(aminomethyl)quinolines” (J Med Chem, 2012).
# Target: T1, Melanin-concentrating hormone receptor 1 (Homo sapiens, UniProt Q99705)
# Assay: Antagonist activity at human MCHR1 expressed in CHO cells assessed as inhibition of MCH-induced [3H]arachidonic acid release […] by liquid scintillation counting
# Assay type: functional, cell-based
# Details: in the assay text read “45 mins” for “16 hrs”
# How it was run: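 Human MCHR1-CHO cells seeded at 50 000/well, cultured 1 day, then loaded with [3H]arachidonic acid (0.2 μCi/well) for 16 h. Washed with DMEM containing 20 mM HEPES pH 7.4 and 0.2% BSA. Compound preincubated 30 min at 37 °C, MCH added, 45 min incubation, medium radioactivity by liquid scintillation.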
# T1 sequence (Q99705 whole entry): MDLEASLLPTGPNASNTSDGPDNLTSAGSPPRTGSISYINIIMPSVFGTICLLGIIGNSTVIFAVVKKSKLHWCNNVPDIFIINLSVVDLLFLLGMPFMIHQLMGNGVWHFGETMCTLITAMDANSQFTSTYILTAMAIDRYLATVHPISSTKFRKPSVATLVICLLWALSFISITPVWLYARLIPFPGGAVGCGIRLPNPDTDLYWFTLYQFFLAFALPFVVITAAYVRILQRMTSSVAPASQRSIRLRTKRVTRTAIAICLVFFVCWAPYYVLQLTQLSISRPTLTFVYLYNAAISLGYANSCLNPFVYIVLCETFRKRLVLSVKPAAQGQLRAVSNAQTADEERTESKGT
row,Structure (SMILES),IC50 [nM]
1,COc1ccc(-c2ccc(C(=O)Nc3ccc4cc(CN5CCCC5)cnc4c3C)cc2)cc1,4.3
2,O=C(Nc1ccc2cc(CN3CCCC3)cnc2c1)c1ccc(-c2ccc(Cl)cc2)nc1,14
3,Cc1c(NC(=O)c2ccc(-c3ccccc3)cc2)ccc2cc(CN3CCCC3)cnc12,7
4,O=C(Nc1cc2ncc(CN3CCCC3)cc2cc1Cl)c1ccc(-c2ccc(F)cc2)cc1,12
5,O=C(Nc1ccc2nc(CN3CCCC3)ccc2c1)c1ccc(-c2ccc(F)cc2)cc1,40
6,O=C(Nc1ccc2cc(CN3CCCC3)cnc2c1F)c1ccc(-c2ccc(F)cc2)cc1,2.3
7,Cc1cc2cc(CN3CCCC3)cnc2cc1NC(=O)c1ccc(-c2ccc(F)cc2)cc1,10
8,Cc1ccc(-c2ccc(C(=O)Nc3ccc4cc(CN5CCCC5)cnc4c3C)cc2)cc1,11

# Target: T2, 5-hydroxytryptamine receptor 2C (Homo sapiens, UniProt P28335)
# T2 sequence (P28335 whole entry): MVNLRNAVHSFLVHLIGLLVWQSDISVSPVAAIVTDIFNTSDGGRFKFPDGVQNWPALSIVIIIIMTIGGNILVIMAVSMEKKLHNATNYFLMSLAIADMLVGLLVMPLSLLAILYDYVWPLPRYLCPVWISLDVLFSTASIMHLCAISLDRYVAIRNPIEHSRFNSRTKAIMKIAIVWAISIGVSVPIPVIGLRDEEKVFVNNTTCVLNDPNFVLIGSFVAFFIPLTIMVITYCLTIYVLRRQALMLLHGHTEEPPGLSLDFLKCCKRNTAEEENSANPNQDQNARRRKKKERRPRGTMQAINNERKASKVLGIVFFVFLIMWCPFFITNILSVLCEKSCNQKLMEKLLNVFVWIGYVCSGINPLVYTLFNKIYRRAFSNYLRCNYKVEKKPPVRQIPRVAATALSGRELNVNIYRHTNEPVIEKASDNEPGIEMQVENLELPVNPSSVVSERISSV
# Assay: Displacement of [3H]mesulergine from human 5HT2C receptor expressed in CHO cells after 1 hr by scintillation counting
# Assay type: cell-based
# Details: not given
# How it was run: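 Membranes from CHO cells stably expressing human 5-HT2c incubated 1 h at room temperature with [3H]mesulergine and compound at various concentrations. Terminated by GF/C filtration, filter radioactivity counted by scintillation. IC50 from one experiment in duplicate.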
row,Structure (SMILES),IC50 [nM]
1,COc1ccc(-c2ccc(C(=O)Nc3ccc4cc(CN5CCCC5)cnc4c3C)cc2)cc1,> 1000
2,O=C(Nc1ccc2cc(CN3CCCC3)cnc2c1)c1ccc(-c2ccc(Cl)cc2)nc1,930
3,Cc1c(NC(=O)c2ccc(-c3ccccc3)cc2)ccc2cc(CN3CCCC3)cnc12,760
4,O=C(Nc1cc2ncc(CN3CCCC3)cc2cc1Cl)c1ccc(-c2ccc(F)cc2)cc1,240
5,O=C(Nc1ccc2nc(CN3CCCC3)ccc2c1)c1ccc(-c2ccc(F)cc2)cc1,36
6,O=C(Nc1ccc2cc(CN3CCCC3)cnc2c1F)c1ccc(-c2ccc(F)cc2)cc1,78
7,Cc1cc2cc(CN3CCCC3)cnc2cc1NC(=O)c1ccc(-c2ccc(F)cc2)cc1,7.4
8,Cc1ccc(-c2ccc(C(=O)Nc3ccc4cc(CN5CCCC5)cnc4c3C)cc2)cc1,540

# Target: T1, Melanin-concentrating hormone receptor 1
# Assay: Displacement of [125I]MCH from human MCHR1 expressed in CHO cells after 1 hr by scintillation counting
# Assay type: cell-based
# Details: not given
# How it was run: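 CHO cell membranes stably expressing human or rat MCHR1 incubated 1 h at room temperature with [125I]MCH(4−19) and compound at various concentrations. Filtration through GF/C glass filters, bound radioactivity counted by scintillation. IC50 from one experiment in duplicate.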
row,Structure (SMILES),IC50 [nM]
1,COc1ccc(-c2ccc(C(=O)Nc3ccc4cc(CN5CCCC5)cnc4c3C)cc2)cc1,0.53
2,O=C(Nc1ccc2cc(CN3CCCC3)cnc2c1)c1ccc(-c2ccc(Cl)cc2)nc1,4.1
3,Cc1c(NC(=O)c2ccc(-c3ccccc3)cc2)ccc2cc(CN3CCCC3)cnc12,1.8
4,O=C(Nc1cc2ncc(CN3CCCC3)cc2cc1Cl)c1ccc(-c2ccc(F)cc2)cc1,1.4
5,O=C(Nc1ccc2nc(CN3CCCC3)ccc2c1)c1ccc(-c2ccc(F)cc2)cc1,2.7
6,O=C(Nc1ccc2cc(CN3CCCC3)cnc2c1F)c1ccc(-c2ccc(F)cc2)cc1,0.92
7,Cc1cc2cc(CN3CCCC3)cnc2cc1NC(=O)c1ccc(-c2ccc(F)cc2)cc1,1.3
8,Cc1ccc(-c2ccc(C(=O)Nc3ccc4cc(CN5CCCC5)cnc4c3C)cc2)cc1,1
